From ChEMBL document CHEMBL1129477, “Structure-activity relationships of the quinolone antibacterials against mycobacteria: effect of structural changes at N-1 and C-7” (J Med Chem, 1996) come the findings set out here.

What all share (assay type): functional
Assay [1] deals with Mycolicibacterium fortuitum. The assay can be described thus: Anti-bacterial activity tested against Mycobacterium fortuitum (ATCG 6841).
Assay [2] concerns Pseudomonas aeruginosa. Briefly: Anti-bacterial activity tested against Gram-negative PA-7 bacterium. An outline of the steps: (§1)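 Standard microtitration MIC determination (µg/mL) against four representative Gram-negative and Gram-positive bacterial strains.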
Assay [3] has as its system Mycolicibacterium smegmatis. Briefly: Anti-bacterial activity tested against Mycobacterium smegmatis (ATCG 19420).
Assay [4] has as its system Staphylococcus aureus. Briefly: Anti-bacterial activity was tested against Gram-positive SA-13 bacterium. In a few lines:
as §1

The subject of assay [5] is Escherichia coli. The assay can be described thus: Anti-bacterial activity was tested against Gram-negative EC-1 bacterium. In a few lines:
as §1

The test system of assay [6] is Streptococcus pyogenes. Briefly: Anti-bacterial activity tested against Gram-positive SP1-1 bacterium. An outline of the steps: as §1

Converted amounts (≈) assume the structure as drawn. Where only a bound is given, the exact number is not on record here.

For orientation: MIC means the smallest concentration in the dilution series that meets the test's criterion for growth inhibition. A lower MIC goes with inhibition by little substance. Take `NC1CCN(c2cc3c(cc2F)c(=O)c(C(=O)O)cn3C2CC2)C1` (stereo unspecified): the MIC was less than 0.03 µg/mL in assay [1]; 0.2 µg/mL (≈ 0.604 µM) in assay [2]; 0.25 µg/mL (≈ 0.754 µM) in assay [3]; 0.4 µg/mL (≈ 1.21 µM) in assay [4]; 0.05 µg/mL (≈ 0.151 µM) in assay [5]; 0.8 µg/mL (≈ 2.41 µM) in assay [6].

As for `CC(C)n1cc(C(=O)O)c(=O)c2cc(F)c(N3CCC(N)C3)cc21` (stereo unspecified), the minimum inhibitory concentration (MIC) is 1 µg/mL (≈ 3 µM) in assay [1]; 1.6 µg/mL (≈ 4.8 µM) in assay [2]; 2 µg/mL (≈ 6 µM) in assay [3]; 3.1 µg/mL (≈ 9.3 µM) in assay [4]; 0.8 µg/mL (≈ 2.4 µM) in assay [5]; greater than 3.1 µg/mL in assay [6].

`CC(C)N1CCN(c2cc3c(cc2F)c(=O)c(C(=O)O)cn3-c2ccc(F)cc2F)CC1`: the MIC in assay [1] came to 0.5 µg/mL (≈ 1.12 µM); in assay [2], 3.1 µg/mL (≈ 6.96 µM); in assay [3], 1 µg/mL (≈ 2.24 µM); in assay [4] it was 0.4 µg/mL (≈ 0.898 µM); in assay [5], 0.8 µg/mL (≈ 1.8 µM); in assay [6], 3.1 µg/mL (≈ 6.96 µM).

For the molecule `CCNCC1CCN(c2cc3c(cc2F)c(=O)c(C(=O)O)cn3-c2ccc(F)cc2F)C1` (stereo unspecified), the MIC in assay [1] was 0.5 µg/mL (≈ 1.12 µM); in assay [2], 1.6 µg/mL (≈ 3.59 µM); in assay [3], 0.5 µg/mL (≈ 1.12 µM); in assay [4] it was 0.2 µg/mL (≈ 0.449 µM); in assay [5], 0.4 µg/mL (≈ 0.898 µM); in assay [6], 0.1 µg/mL (≈ 0.224 µM).

With `CC1CN(c2cc3c(cc2F)c(=O)c(C(=O)O)cn3-c2ccc(F)cc2F)CC(C)N1` (stereo unspecified), the MIC came out at 0.25 µg/mL (≈ 0.579 µM) in assay [1]; 0.8 µg/mL (≈ 1.85 µM) in assay [2]; 0.5 µg/mL (≈ 1.16 µM) in assay [3]; 0.4 µg/mL (≈ 0.927 µM) in assay [4]; 0.4 µg/mL (≈ 0.927 µM) in assay [5]; 0.8 µg/mL (≈ 1.85 µM) in assay [6].

For the molecule `CC1(CN)CCN(c2cc3c(cc2F)c(=O)c(C(=O)O)cn3C2CC2)C1` (stereo unspecified), the MIC was less than 0.03 µg/mL in assay [1]; 0.4 µg/mL (≈ 1.11 µM) in assay [2]; 0.06 µg/mL (≈ 0.167 µM) in assay [3]; 0.1 µg/mL (≈ 0.278 µM) in assay [4]; 0.4 µg/mL (≈ 1.11 µM) in assay [5]; 0.05 µg/mL (≈ 0.139 µM) in assay [6].

On to `CC1CN(c2cc3c(cc2F)c(=O)c(C(=O)O)cn3C2CC2)CCN1` (stereo unspecified), for which the MIC was 0.06 µg/mL (≈ 0.174 µM) in assay [1]; 0.2 µg/mL (≈ 0.579 µM) in assay [2]; 0.25 µg/mL (≈ 0.724 µM) in assay [3]; 0.8 µg/mL (≈ 2.32 µM) in assay [4]; 0.05 µg/mL (≈ 0.145 µM) in assay [5]; 0.8 µg/mL (≈ 2.32 µM) in assay [6].

Regarding `CCn1cc(C(=O)O)c(=O)c2cc(F)c(N3CCC(CNC)C3)cc21` (stereo unspecified), the MIC in assay [1] is 2 µg/mL (≈ 5.76 µM); in assay [2] it was greater than 3.1 µg/mL; in assay [3] it was 8 µg/mL (≈ 23 µM); in assay [4] it was 1.6 µg/mL (≈ 4.61 µM); in assay [5], 3.1 µg/mL (≈ 8.92 µM); in assay [6] it was 0.4 µg/mL (≈ 1.15 µM).

For `CNCC1CCN(c2cc3c(cc2F)c(=O)c(C(=O)O)cn3C2CCC2)C1` (stereo unspecified), the minimal inhibitory concentration (MIC) in assay [1] came out at 2 µg/mL (≈ 5.36 µM); in assay [2], 3.1 µg/mL (≈ 8.3 µM); in assay [3] it was 4 µg/mL (≈ 10.7 µM); in assay [4] it was 0.8 µg/mL (≈ 2.14 µM); in assay [5], 0.8 µg/mL (≈ 2.14 µM); in assay [6], 1.6 µg/mL (≈ 4.28 µM).

Regarding `CCNCC1CCN(c2cc3c(cc2F)c(=O)c(C(=O)O)cn3C2CC2)C1` (stereo unspecified), the MIC is 0.5 µg/mL (≈ 1.34 µM) in assay [1]; 1.6 µg/mL (≈ 4.28 µM) in assay [2]; 0.5 µg/mL (≈ 1.34 µM) in assay [3]; 0.8 µg/mL (≈ 2.14 µM) in assay [4]; 0.1 µg/mL (≈ 0.268 µM) in assay [5]; 0.8 µg/mL (≈ 2.14 µM) in assay [6].

Take `CN(C)CC1CCN(c2cc3c(cc2F)c(=O)c(C(=O)O)cn3C2CC2)C1` (stereo unspecified): the MIC in assay [1] came to 0.13 µg/mL (≈ 0.348 µM); in assay [2], 0.8 µg/mL (≈ 2.14 µM); in assay [3], 0.5 µg/mL (≈ 1.34 µM); in assay [4], 0.2 µg/mL (≈ 0.536 µM); in assay [5], 0.2 µg/mL (≈ 0.536 µM); in assay [6] it was 0.2 µg/mL (≈ 0.536 µM).

For `O=C(O)c1cn(C2CCC2)c2cc(N3CCNCC3)c(F)cc2c1=O`, the MIC is 0.5 µg/mL (≈ 1.45 µM) in assay [1]; 1.6 µg/mL (≈ 4.63 µM) in assay [2]; 2 µg/mL (≈ 5.79 µM) in assay [3]; 3.1 µg/mL (≈ 8.98 µM) in assay [4]; 0.4 µg/mL (≈ 1.16 µM) in assay [5]; greater than 3.1 µg/mL in assay [6].

Consider `NC1CCN(c2cc3c(cc2F)c(=O)c(C(=O)O)cn3-c2ccc(F)cc2F)C1` (stereo unspecified), for which the MIC amounted to 0.13 µg/mL (≈ 0.322 µM) in assay [1]; 0.2 µg/mL (≈ 0.496 µM) in assay [2]; 0.13 µg/mL (≈ 0.322 µM) in assay [3]; 0.05 µg/mL (≈ 0.124 µM) in assay [4]; 0.03 µg/mL (≈ 0.0744 µM) in assay [5]; 0.1 µg/mL (≈ 0.248 µM) in assay [6].

On to `CCn1cc(C(=O)O)c(=O)c2cc(F)c(N3CC(C)NC(C)C3)cc21` (stereo unspecified), for which the MIC in assay [1] is 0.13 µg/mL (≈ 0.374 µM); in assay [2], 3.1 µg/mL (≈ 8.92 µM); in assay [3], 1 µg/mL (≈ 2.88 µM); in assay [4], 0.8 µg/mL (≈ 2.3 µM); in assay [5], 0.4 µg/mL (≈ 1.15 µM); in assay [6] it was greater than 3.1 µg/mL.

Take `CCN1CCN(c2cc3c(cc2F)c(=O)c(C(=O)O)cn3C2CC2)CC1` [ENROFLOXACIN]: the MIC in assay [1] is 0.06 µg/mL (≈ 0.167 µM); in assay [2], 0.8 µg/mL (≈ 2.23 µM); in assay [3] it was 0.13 µg/mL (≈ 0.362 µM); in assay [4] it was 0.2 µg/mL (≈ 0.556 µM); in assay [5], 0.05 µg/mL (≈ 0.139 µM); in assay [6], 0.8 µg/mL (≈ 2.23 µM).

On to `CC1CN(c2cc3c(cc2F)c(=O)c(C(=O)O)cn3C(C)C)CC(C)N1` (stereo unspecified), for which the MIC was 0.5 µg/mL (≈ 1.38 µM) in assay [1]; greater than 3.1 µg/mL in assay [2]; 2 µg/mL (≈ 5.53 µM) in assay [3]; 3.1 µg/mL (≈ 8.58 µM) in assay [4]; 1.6 µg/mL (≈ 4.43 µM) in assay [5]; greater than 3.1 µg/mL in assay [6].
